According to ChEMBL document CHEMBL1671752, “Genotypic characterization of UL23 thymidine kinase and UL30 DNA polymerase of clinical isolates of herpes simplex virus: natural polymorphism and mutations associated with resistance to antivirals” (Antimicrob Agents Chemother, 2010):

Key:
[1] = system: Human alphaherpesvirus 1; assay: Antiviral activity against Herpes simplex virus 1 isolate 1 harboring C6G N23S K36E L42P G240E A265T and A207P mutations in thymidine kinase and S33G, A330R, N425T, V905M mutations in DNA polymerase infected in african green monkey Vero cells by plaque reduction assay; format: functional, organism-based; conditions: Human alphaherpesvirus 1, isolate 1, Vero
Summary of the method: (§1)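 EC50 by plaque reduction assay in Vero cells against acyclovir and foscarnet. Vero cells grown in RPMI 1640 with 2% fetal bovine serum, 2 mM glutamine, 20 μg/ml vancomycin and 20 μg/ml amikacin. KOS (HSV-1) and gHSV2 (HSV-2) run as susceptible controls in each assay. […] HSV type confirmed by immunofluorescence with type-specific monoclonal antibodies.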

[2] = system: Human alphaherpesvirus 1; assay: Antiviral activity against Herpes simplex virus 1 isolate 3 harboring N23S, K36E, R89Q, A265T, Y53D mutations in thymidine kinase and S33G, A330R, V905M, E1005K mutations in DNA polymerase infected in african green monkey Vero cells by plaque reduction assay; format: functional, organism-based; conditions: Human alphaherpesvirus 1, isolate 3, Vero; summary of the method: as §1
[3] = system: Human alphaherpesvirus 1; assay: Antiviral activity against Herpes simplex virus 1 isolate 4 harboring N23S, K36E -1C 553 = frameshift mutations in thymidine kinase and S33G, A330R, A899V, L1188F mutations in DNA polymerase infected in african green monkey Vero cells by plaque reduction assay; format: functional, organism-based; conditions: Human alphaherpesvirus 1, isolate 4, Vero; summary of the method: as §1
[4] = system: Human alphaherpesvirus 1; assay: Antiviral activity against Herpes simplex virus 1 isolate 5 harboring N23S, K36E, A192V, G251C, A265T, V267L, P268T, -1G 856 = frameshift mutations in thymidine kinase and A330R, V905M, T1208A, H98Y mutations in DNA polymerase infected in african green monkey Vero cells by plaque reduction assay; format: functional, organism-based; conditions: Human alphaherpesvirus 1, isolate 5, Vero; summary of the method: as §1
[5] = system: Human alphaherpesvirus 1; assay: Antiviral activity against Herpes simplex virus 1 isolate 6 harboring N23S, K36E, R89Q, +1G 437-438 = Stop 225 mutations in thymidine kinase and S33G, A330R, A646T, S1123L, P1124H, T1208A, R1229I mutations in DNA polymerase infected in african green monkey Vero cells by plaque reduction assay; format: functional, organism-based; conditions: Human alphaherpesvirus 1, isolate 6, Vero; summary of the method: as §1
[6] = system: Human alphaherpesvirus 1; assay: Antiviral activity against Herpes simplex virus 1 isolate 7 harboring N23S, K36E, R89Q, +1C 464-465 = Stop 228 mutations in thymidine kinase and S33G, A330R, P1124H, T1208A, A870G mutations in DNA polymerase infected in african green monkey Vero cells by plaque reduction assay; format: functional, organism-based; conditions: Human alphaherpesvirus 1, isolate 7, Vero; summary of the method: as §1
[7] = system: Human alphaherpesvirus 1; assay: Antiviral activity against Herpes simplex virus 1 isolate 8 harboring N23S, K36E, R89Q, +1G 437-438 = Stop 228 mutations in thymidine kinase and A330R, P875S, V905M, P1124H, T1208A mutations in DNA polymerase infected in african green monkey Vero cells by plaque reduction assay; format: functional, organism-based; conditions: Human alphaherpesvirus 1, isolate 8, Vero; summary of the method: as §1
[8] = system: Human alphaherpesvirus 1; assay: Antiviral activity against Herpes simplex virus 1 isolate 9 harboring N23S, K36E, R89Q, +1G 437-438 = Stop 228 mutations in thymidine kinase and S33G, A330R, V905M, A1203T, T1208A mutations in DNA polymerase infected in african green monkey Vero cells by plaque reduction assay; format: functional, organism-based; conditions: Human alphaherpesvirus 1, isolate 9, Vero; summary of the method: as §1
[9] = system: Human alphaherpesvirus 1; assay: Antiviral activity against Herpes simplex virus 1 isolate 10 harboring N23S, K36E, R89Q, A265T C336Y mutations in thymidine kinase and S33G, A330R, V905M mutations in DNA polymerase infected in african green monkey Vero cells by plaque reduction assay; format: functional, organism-based; conditions: Human alphaherpesvirus 1, isolate 10, Vero; summary of the method: as §1
[10] = system: Human alphaherpesvirus 1; assay: Antiviral activity against Herpes simplex virus 1 isolate 11 harboring N23S, K36E, G251C, A265T, P268T, R176W mutations in thymidine kinase and S33G, A330R, P1124H, T1208A, S724N, V117L, L267M mutations in DNA polymerase infected in african green monkey Vero cells by plaque reduction assay; format: functional, organism-based; conditions: Human alphaherpesvirus 1, isolate 11, Vero; summary of the method: as §1
[11] = system: Human alphaherpesvirus 2; assay: Antiviral activity against Herpes simplex virus 2 isolate 12 harboring G39E, N78D, L140F, S66P, A72S mutations in thymidine kinase and A9T, P15S, L60P mutations in DNA polymerase infected in african green monkey Vero cells by plaque reduction assay; format: functional, organism-based; conditions: Human alphaherpesvirus 2, isolate 12, Vero; summary of the method: as §1
[12] = system: Human alphaherpesvirus 2; assay: Antiviral activity against Herpes simplex virus 2 isolate 13 harboring, M183I mutations in thymidine kinase and A9T, P15S, R41H, L60P, E139K, A232T mutations in DNA polymerase infected in african green monkey Vero cells by plaque reduction assay; format: functional, organism-based; conditions: Human alphaherpesvirus 2, isolate 13, Vero; summary of the method: as §1
[13] = system: Human alphaherpesvirus 2; assay: Antiviral activity against Herpes simplex virus 2 isolate 14 harboring G39E, N78D, M70R mutations in thymidine kinase and A724V mutations in DNA polymerase infected in african green monkey Vero cells by plaque reduction assay; format: functional, organism-based; conditions: Human alphaherpesvirus 2, isolate 14, Vero; summary of the method: as §1
[14] = system: Human alphaherpesvirus 2; assay: Antiviral activity against Herpes simplex virus 2 isolate 15 harboring R221H mutations in thymidine kinase and A9T, P15S, L60P mutations in DNA polymerase infected in african green monkey Vero cells by plaque reduction assay; format: functional, organism-based; conditions: Human alphaherpesvirus 2, isolate 15, Vero; summary of the method: as §1
[15] = system: Human alphaherpesvirus 2; assay: Antiviral activity against Herpes simplex virus 2 isolate 16 harboring D137Stop mutations in thymidine kinase and A9T, P15S, L60P mutations in DNA polymerase infected in african green monkey Vero cells by plaque reduction assay; format: functional, organism-based; conditions: Human alphaherpesvirus 2, isolate 16, Vero; summary of the method: as §1
[16] = system: Human alphaherpesvirus 2; assay: Antiviral activity against Herpes simplex virus 2 isolate 17 harboring G39E, N78D Q222Stop mutations in thymidine kinase and A9T, P15S, L60P, T801P mutations in DNA polymerase infected in african green monkey Vero cells by plaque reduction assay; format: functional, organism-based; conditions: Human alphaherpesvirus 2, isolate 17, Vero; summary of the method: as §1
[17] = system: Human alphaherpesvirus 2; assay: Antiviral activity against Herpes simplex virus 2 isolate 18 harboring A27T, G39E, N78D, -1C 556 = Stop 263, S29A mutations in thymidine kinase and A9T, P15S, L60P, E678G, del, DD676-677 mutations in DNA polymerase infected in african green monkey Vero cells by plaque reduction assay; format: functional, organism-based; conditions: Human alphaherpesvirus 2, isolate 18, Vero; summary of the method: as §1
[18] = system: Human alphaherpesvirus 2; assay: Antiviral activity against Herpes simplex virus 2 isolate 19 harboring G39E, +2G 439-440 = Stop 184 mutations in thymidine kinase and A9T, P15S, L60P, del, DGDE683-686 mutations in DNA polymerase infected in african green monkey Vero cells by plaque reduction assay; format: functional, organism-based; conditions: Human alphaherpesvirus 2, isolate 19, Vero; summary of the method: as §1
[19] = system: Human alphaherpesvirus 2; assay: Antiviral activity against Herpes simplex virus 2 isolate 20 harboring G39E, -1C 467 = Stop 183 mutations in thymidine kinase and A9T, P15S, L60P, E139K, T801P mutations in DNA polymerase infected in african green monkey Vero cells by plaque reduction assay; format: functional, organism-based; conditions: Human alphaherpesvirus 2, isolate 20, Vero; summary of the method: as §1
[20] = system: Human alphaherpesvirus 2; assay: Antiviral activity against Herpes simplex virus 2 isolate 21 harboring G39E, N78D, L140F, -1C 452 = Stop 183 mutations in thymidine kinase and P15S, L60P, E678G mutations in DNA polymerase infected in african green monkey Vero cells by plaque reduction assay; format: functional, organism-based; conditions: Human alphaherpesvirus 2, isolate 21, Vero; summary of the method: as §1
[21] = system: Human alphaherpesvirus 2; assay: Antiviral activity against Herpes simplex virus 2 isolate 22 harboring G39E, N78D, L140F, +1G 439-440 = Stop 229 mutations in thymidine kinase and A9T, P15S, L60P, E678G, Y823C mutations in DNA polymerase infected in african green monkey Vero cells by plaque reduction assay; format: functional, organism-based; conditions: Human alphaherpesvirus 2, isolate 22, Vero; summary of the method: as §1
[22] = system: Human alphaherpesvirus 2; assay: Antiviral activity against Herpes simplex virus 2 isolate 23 harboring G39E, N78D, L140F, +1G 439-440 = Stop 229 mutations in thymidine kinase and A9T, P15S, L60P, I291V mutations in DNA polymerase infected in african green monkey Vero cells by plaque reduction assay; format: functional, organism-based; conditions: Human alphaherpesvirus 2, isolate 23, Vero; summary of the method: as §1
[23] = system: Human alphaherpesvirus 2; assay: Antiviral activity against Herpes simplex virus 2 isolate 24 harboring G39E, -1G 440 = Stop 229 mutations in thymidine kinase and A9T, P15S, L60P, E139K, H837R mutations in DNA polymerase infected in african green monkey Vero cells by plaque reduction assay; format: functional, organism-based; conditions: Human alphaherpesvirus 2, isolate 24, Vero; summary of the method: as §1
[24] = system: Human alphaherpesvirus 2; assay: Antiviral activity against Herpes simplex virus 2 isolate 25 harboring I101S mutations in thymidine kinase and D785N, V544A mutations in DNA polymerase infected in african green monkey Vero cells by plaque reduction assay; format: functional, organism-based; conditions: Human alphaherpesvirus 2, isolate 25, Vero; summary of the method: as §1
[25] = system: Human alphaherpesvirus 1; assay: Antiviral activity against Herpes simplex virus 1 isolate 2 harboring C6G, N23S, K36E, R41H, A192V, A265T, L170P mutations in thymidine kinase and S33G, A330R, V905M, T1208A mutations in DNA polymerase infected in african green monkey Vero cells by plaque reduction assay; conditions: Human alphaherpesvirus 1, isolate 2, Vero

Structure (SMILES)	EC50 [1]	EC50 [2]	EC50 [3]	EC50 [4]	EC50 [5]	EC50 [6]	EC50 [7]	EC50 [8]	EC50 [9]	EC50 [10]	EC50 [11]	EC50 [12]	EC50 [13]	EC50 [14]	EC50 [15]	EC50 [16]	EC50 [17]	EC50 [18]	EC50 [19]	EC50 [20]	other results
Nc1nc2c(ncn2COCCO)c(=O)[nH]1 [ACYCLOVIR]	> 50 µM	35 µM	16 µM	16 µM	26 µM	31 µM	10 µM	> 50 µM	22 µM	> 50 µM	43 µM	33 µM	24 µM	11 µM	> 50 µM	> 50 µM	18 µM	> 50 µM	> 50 µM	> 50 µM	EC50 [21]: > 50 µM; EC50 [22]: > 50 µM; EC50 [23]: > 50 µM; EC50 [24]: 42 µM; EC50 [25]: 11 µM
O=C(O)P(=O)(O)O [FOSCARNET]	< 66 µM	< 66 µM	< 66 µM	< 66 µM	< 66 µM	< 66 µM	< 66 µM	106 µM	< 66 µM	644 µM	< 66 µM	< 66 µM	92 µM	99 µM	< 66 µM	< 66 µM	< 66 µM	< 66 µM	< 66 µM	89 µM	EC50 [21]: 76 µM; EC50 [22]: < 66 µM; EC50 [23]: < 66 µM; EC50 [24]: 145 µM; EC50 [25]: < 66 µM
